Test results reported in ChEMBL document CHEMBL5678815 (Clin Cancer Res, 2017).
Calls of active or inactive are those of the source. The calls are words filed in the database; no cut-off is given here.

Key:
[1] = biological target: SRSF protein kinase 1 (Homo sapiens) (UniProt Q96SB4); experiment: Inhibition of human SRPK1 assessed as remaining activity at 1 uM by ATP-competition binding assay relative to control
How it was run: (§1)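 Single-concentration (1 μM) screen in an ATP-site-dependent competition binding assay (KINOMEscan, outsourced) covering 395 human kinases, mutants included. Non-covalent binding was read as the remaining signal relative to the control signal.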

[2] = biological target: Dual specificity tyrosine-phosphorylation-regulated kinase 1B (Homo sapiens) (UniProt Q9Y463); experiment: Inhibition of human DYRK1B assessed as remaining activity at 1 uM by ATP-competition binding assay relative to control
How it was run: (§2)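 KINOMEscan ATP-site-dependent competition binding panel of 395 human kinases, with compound tested at 1 μM. Binding is reported as remaining signal relative to control.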

[3] = test system: eIF-2-alpha kinase GCN2 (Homo sapiens), Q9P2K8 [S808G]; experiment: Inhibition of human GCN2 S808G mutant kinase domain 2 assessed as remaining activity at 1 uM by ATP-competition binding assay relative to control
How it was run: (§3)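 Single-point profiling at 1μM in an ATP-site-dependent competition binding assay across a panel of 395 human kinases, including mutant forms. The read-out is kinase binding signal in the presence of test agent, expressed as inhibition relative to the control signal. This screen assessed noncovalent binding interactions.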

[4] = biological target: Serine/threonine-protein kinase PAK 1 (Homo sapiens) (UniProt Q13153); experiment: Inhibition of human PAK1 assessed as remaining activity at 1 uM by ATP-competition binding assay relative to control; how it was run: as §3
[5] = biological target: Serine/threonine-protein kinase 17B (Homo sapiens) (UniProt O94768); experiment: Inhibition of human DRAK2 assessed as remaining activity at 1 uM by ATP-competition binding assay relative to control; how it was run: as §2
[6] = biological target: Myosin light chain kinase (Homo sapiens) (UniProt Q32MK0); experiment: Inhibition of human MLCK assessed as remaining activity at 1 uM by ATP-competition binding assay relative to control; how it was run: as §3
[7] = biological target: Ribosomal protein S6 kinase alpha-5 (Homo sapiens) (UniProt O75582); experiment: Inhibition of human RPS6KA5 assessed as remaining activity at 1 uM by ATP-competition binding assay relative to control; how it was run: as §1
[8] = biological target: Tyrosine-protein kinase JAK2 (Homo sapiens) (UniProt O60674); experiment: Inhibition of human JAK2 JH1 domain assessed as remaining activity at 1 uM by ATP-competition binding assay relative to control
Sequence of Tyrosine-protein kinase JAK2 (Homo sapiens) (O60674 whole entry, the tested form may be a part): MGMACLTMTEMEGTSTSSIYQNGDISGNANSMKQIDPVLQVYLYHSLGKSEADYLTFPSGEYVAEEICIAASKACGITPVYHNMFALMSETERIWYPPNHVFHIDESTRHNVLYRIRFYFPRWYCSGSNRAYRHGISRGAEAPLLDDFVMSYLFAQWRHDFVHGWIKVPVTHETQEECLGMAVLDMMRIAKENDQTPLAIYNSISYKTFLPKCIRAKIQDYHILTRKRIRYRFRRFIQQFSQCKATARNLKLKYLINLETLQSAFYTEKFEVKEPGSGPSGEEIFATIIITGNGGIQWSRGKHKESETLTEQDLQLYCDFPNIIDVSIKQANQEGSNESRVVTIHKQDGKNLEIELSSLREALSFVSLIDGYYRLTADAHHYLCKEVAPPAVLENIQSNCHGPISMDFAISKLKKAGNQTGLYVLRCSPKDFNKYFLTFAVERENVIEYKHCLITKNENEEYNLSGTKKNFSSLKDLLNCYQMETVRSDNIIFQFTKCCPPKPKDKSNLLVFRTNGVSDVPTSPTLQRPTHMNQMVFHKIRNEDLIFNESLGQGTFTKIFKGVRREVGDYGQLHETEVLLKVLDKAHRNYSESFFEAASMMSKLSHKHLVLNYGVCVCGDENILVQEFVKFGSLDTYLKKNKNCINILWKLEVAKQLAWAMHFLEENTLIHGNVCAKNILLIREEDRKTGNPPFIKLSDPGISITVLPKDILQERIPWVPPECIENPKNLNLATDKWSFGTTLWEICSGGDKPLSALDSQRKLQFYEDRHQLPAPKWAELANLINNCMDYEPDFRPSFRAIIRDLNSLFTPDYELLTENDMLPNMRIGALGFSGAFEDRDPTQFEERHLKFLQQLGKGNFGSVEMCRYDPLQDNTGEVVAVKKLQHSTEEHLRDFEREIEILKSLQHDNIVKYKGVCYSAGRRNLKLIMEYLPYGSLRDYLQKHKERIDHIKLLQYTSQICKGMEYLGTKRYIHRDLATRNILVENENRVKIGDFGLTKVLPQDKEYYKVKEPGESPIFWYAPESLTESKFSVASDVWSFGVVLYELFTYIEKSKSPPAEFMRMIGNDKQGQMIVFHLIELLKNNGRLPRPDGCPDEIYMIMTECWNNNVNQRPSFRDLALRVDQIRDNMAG
How it was run: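 Compound at 1μM was screened in an ATP-site-dependent competition binding assay (KINOMEscan) against a 395-kinase human panel. Signal was expressed relative to control.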

[9] = biological target: Uncharacterized serine/threonine-protein kinase SBK3 (Homo sapiens) (UniProt P0C264); experiment: Inhibition of human SgK110 assessed as remaining activity at 1 uM by ATP-competition binding assay relative to control; how it was run: as §1
Sequence of Uncharacterized serine/threonine-protein kinase SBK3 (Homo sapiens) (P0C264 whole entry): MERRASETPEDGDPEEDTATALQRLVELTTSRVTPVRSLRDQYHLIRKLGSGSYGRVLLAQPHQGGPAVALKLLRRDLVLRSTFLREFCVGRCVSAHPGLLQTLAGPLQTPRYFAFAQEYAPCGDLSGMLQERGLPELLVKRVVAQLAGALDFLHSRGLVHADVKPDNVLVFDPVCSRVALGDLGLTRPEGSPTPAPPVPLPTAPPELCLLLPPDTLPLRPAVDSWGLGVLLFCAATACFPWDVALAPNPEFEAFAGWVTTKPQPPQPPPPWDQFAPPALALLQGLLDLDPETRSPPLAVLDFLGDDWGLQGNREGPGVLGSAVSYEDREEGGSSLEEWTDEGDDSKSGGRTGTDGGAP

[10] = test system: Mast/stem cell growth factor receptor Kit (Homo sapiens), P10721 [V559D,T670I]; experiment: Inhibition of human KIT V559D/T670I mutant assessed as remaining activity at 1 uM by ATP-competition binding assay relative to control; how it was run: as §3
Sequence of Mast/stem cell growth factor receptor Kit (Homo sapiens), P10721 [V559D,T670I] (P10721 whole entry V559D/T670I): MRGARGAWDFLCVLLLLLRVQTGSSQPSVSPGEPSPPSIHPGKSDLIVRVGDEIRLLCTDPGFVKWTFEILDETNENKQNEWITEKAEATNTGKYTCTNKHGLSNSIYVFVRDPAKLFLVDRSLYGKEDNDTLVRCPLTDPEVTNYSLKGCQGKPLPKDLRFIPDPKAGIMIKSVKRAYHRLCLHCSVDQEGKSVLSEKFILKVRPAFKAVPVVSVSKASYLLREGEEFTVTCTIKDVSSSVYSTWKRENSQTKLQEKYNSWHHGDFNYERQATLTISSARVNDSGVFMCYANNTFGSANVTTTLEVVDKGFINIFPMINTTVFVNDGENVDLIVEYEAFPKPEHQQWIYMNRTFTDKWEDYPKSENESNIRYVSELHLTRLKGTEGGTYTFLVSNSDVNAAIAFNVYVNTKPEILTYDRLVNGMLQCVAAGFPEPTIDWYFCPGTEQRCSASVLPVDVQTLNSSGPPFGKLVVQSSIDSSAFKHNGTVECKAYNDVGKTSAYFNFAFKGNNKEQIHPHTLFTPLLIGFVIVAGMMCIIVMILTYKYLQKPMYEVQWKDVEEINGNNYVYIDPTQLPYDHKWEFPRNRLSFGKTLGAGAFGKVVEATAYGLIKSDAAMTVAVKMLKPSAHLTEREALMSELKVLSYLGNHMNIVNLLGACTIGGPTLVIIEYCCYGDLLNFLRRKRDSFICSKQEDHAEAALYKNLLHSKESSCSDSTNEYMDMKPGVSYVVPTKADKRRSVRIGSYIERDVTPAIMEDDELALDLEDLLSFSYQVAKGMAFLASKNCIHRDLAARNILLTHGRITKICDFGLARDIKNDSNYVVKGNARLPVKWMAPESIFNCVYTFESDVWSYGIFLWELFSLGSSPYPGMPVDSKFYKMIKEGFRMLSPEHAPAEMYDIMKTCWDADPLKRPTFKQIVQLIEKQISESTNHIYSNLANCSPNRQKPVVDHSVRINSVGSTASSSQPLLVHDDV

CLL mononuclear cell = experiment: Antileukemic activity against human CLL mononuclear cells xenografted NSG mouse assessed as reduction in ki67 cells at 0.3 mg/ml preadministered with compound via drinking water and measured after 3 weeks by flow cytometry analysis; type: functional, cell-based
How it was run: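 Primary CLL patient mononuclear cells (1 × 10^8 per mouse) engrafted into NSG mice on day 0 after busulfan priming on day −1. Vehicle or drug was given in drinking water from day −1. Mice were killed 3 weeks after engraftment; spleens homogenized, filtered and RBC-lysed; whole blood collected. Six patients, 2–5 mice per patient; paired t-test per patient.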

[11] = biological target: Calcium/calmodulin-dependent protein kinase kinase 2 (Homo sapiens) (UniProt Q96RR4); experiment: Inhibition of human CAMKK2 assessed as remaining activity at 1 uM by ATP-competition binding assay relative to control; how it was run: as §2
[12] = test system: Mast/stem cell growth factor receptor Kit (Homo sapiens), P10721 [V559D]; experiment: Inhibition of human KIT V559D mutant assessed as remaining activity at 1 uM by ATP-competition binding assay relative to control; how it was run: as §3
Sequence of Mast/stem cell growth factor receptor Kit (Homo sapiens), P10721 [V559D] (P10721 whole entry V559D): as the sequence (P10721 whole entry V559D/T670I) above, with I670T counted along it

[13] = In vivo inhibition of BCR signaling in female […] mouse assessed as B-cell function at 25 mg/kg, po administered for 24 hrs and measured after stimulation with anti-IgM for 18 h by flow cytometry analysis relative to control; type: functional, Splenocyte; set-up: scale not given: the % may be the effect or the level left
How it was run: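 Female C57BL/6 mice (5/group) received vehicle or 25 mg/kg drug by oral gavage at time zero, with spleens taken at time points from 3 to 24 h. Splenocytes were stimulated ex vivo with goat anti-mouse IgM at 10μg/mL for 18 h at 37°C in 5% CO2, then Fc-blocked and stained for CD19 plus CD69, CD86 or phospho-S6(S235/236), with 7-AAD to exclude dead cells. Read-out was flow cytometry on >5,000 gated CD19+ cells, compared with vehicle.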

[14] = biological target: Serine/threonine-protein kinase MAK (Homo sapiens) (UniProt P20794); experiment: Inhibition of human MAK assessed as remaining activity at 1 uM by ATP-competition binding assay relative to control; how it was run: as §3
[15] = test system: Mast/stem cell growth factor receptor Kit (Homo sapiens), P10721 [D816V]; experiment: Inhibition of human KIT D816V mutant assessed as remaining activity at 1 uM by ATP-competition binding assay relative to control; how it was run: as §3
[16] = biological target: Mitogen-activated protein kinase kinase kinase 19 (Homo sapiens) (UniProt Q56UN5); experiment: Inhibition of human YSK4 assessed as remaining activity at 1 uM by ATP-competition binding assay relative to control; how it was run: as §1
Splenocyte = experiment: In vivo inhibition of BCR signaling in female […] mouse assessed as […] CD69 expression at 1 to 3 mg/kg, po administered and measured after stimulation with anti-IgM for 18 h by flow cytometry analysis; type: functional, organism-based; conditions: dose 1-3 mg/kg
How it was run: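 Female C57BL/6 mice (5 per group per dose) were gavaged orally at 0.1–30 mg/kg. At 3 h, splenocytes were stimulated with anti-mouse IgM 10 μg/mL for 18 h at 37°C, 5% CO2. After Fc block, cells were stained for CD19 and CD69 with 7-AAD viability dye; >5,000 gated CD19+ cells acquired by flow cytometry.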

[17] = biological target: 3-phosphoinositide-dependent protein kinase 1 (Homo sapiens) (UniProt O15530); experiment: Inhibition of human PDPK1 assessed as remaining activity at 1 uM by ATP-competition binding assay relative to control; how it was run: as §3
Sequence of 3-phosphoinositide-dependent protein kinase 1 (Homo sapiens) (O15530 whole entry): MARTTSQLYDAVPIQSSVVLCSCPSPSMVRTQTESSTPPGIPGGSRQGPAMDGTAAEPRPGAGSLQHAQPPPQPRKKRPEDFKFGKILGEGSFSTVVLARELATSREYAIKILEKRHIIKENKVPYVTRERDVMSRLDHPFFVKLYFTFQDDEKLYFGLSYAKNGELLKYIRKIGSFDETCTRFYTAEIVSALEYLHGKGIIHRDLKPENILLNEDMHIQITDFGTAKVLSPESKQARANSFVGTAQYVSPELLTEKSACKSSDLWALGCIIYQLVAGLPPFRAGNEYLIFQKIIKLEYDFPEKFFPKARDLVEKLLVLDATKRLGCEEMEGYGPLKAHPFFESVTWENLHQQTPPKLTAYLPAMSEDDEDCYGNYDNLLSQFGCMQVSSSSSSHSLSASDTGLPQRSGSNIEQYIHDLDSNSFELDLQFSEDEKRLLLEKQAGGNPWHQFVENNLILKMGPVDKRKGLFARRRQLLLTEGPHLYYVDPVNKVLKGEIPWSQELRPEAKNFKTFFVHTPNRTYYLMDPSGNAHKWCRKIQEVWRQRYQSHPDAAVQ

[18] = biological target: Mitogen-activated protein kinase 14 (Homo sapiens) (UniProt Q16539); experiment: Inhibition of human P38alpha assessed as remaining activity at 1 uM by ATP-competition binding assay relative to control; how it was run: as §3
Sequence of Mitogen-activated protein kinase 14 (Homo sapiens) (Q16539 whole entry): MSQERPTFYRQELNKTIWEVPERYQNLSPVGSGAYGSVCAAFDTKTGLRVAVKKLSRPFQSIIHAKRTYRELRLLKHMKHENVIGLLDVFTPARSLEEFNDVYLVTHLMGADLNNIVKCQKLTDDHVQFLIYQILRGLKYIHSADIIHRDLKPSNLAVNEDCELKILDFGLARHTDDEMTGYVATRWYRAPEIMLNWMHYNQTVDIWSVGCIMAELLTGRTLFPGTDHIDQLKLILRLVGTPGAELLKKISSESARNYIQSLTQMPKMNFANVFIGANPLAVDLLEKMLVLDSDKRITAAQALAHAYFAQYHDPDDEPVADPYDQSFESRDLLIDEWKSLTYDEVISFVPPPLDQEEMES

[19] = biological target: NT-3 growth factor receptor (Homo sapiens) (UniProt Q16288); experiment: Inhibition of human TRKC assessed as remaining activity at 1 uM by ATP-competition binding assay relative to control; how it was run: as §1
[20] = biological target: Atypical kinase COQ8B, mitochondrial (Homo sapiens) (UniProt Q96D53); experiment: Inhibition of human ADCK4 assessed as remaining activity at 1 uM by ATP-competition binding assay relative to control; how it was run: as §2
[21] = biological target: Serine/threonine-protein kinase PAK 2 (Homo sapiens) (UniProt Q13177); experiment: Inhibition of human PAK2 assessed as remaining activity at 1 uM by ATP-competition binding assay relative to control; how it was run: as §3

Sequence of SRSF protein kinase 1 (Homo sapiens) (Q96SB4 whole entry): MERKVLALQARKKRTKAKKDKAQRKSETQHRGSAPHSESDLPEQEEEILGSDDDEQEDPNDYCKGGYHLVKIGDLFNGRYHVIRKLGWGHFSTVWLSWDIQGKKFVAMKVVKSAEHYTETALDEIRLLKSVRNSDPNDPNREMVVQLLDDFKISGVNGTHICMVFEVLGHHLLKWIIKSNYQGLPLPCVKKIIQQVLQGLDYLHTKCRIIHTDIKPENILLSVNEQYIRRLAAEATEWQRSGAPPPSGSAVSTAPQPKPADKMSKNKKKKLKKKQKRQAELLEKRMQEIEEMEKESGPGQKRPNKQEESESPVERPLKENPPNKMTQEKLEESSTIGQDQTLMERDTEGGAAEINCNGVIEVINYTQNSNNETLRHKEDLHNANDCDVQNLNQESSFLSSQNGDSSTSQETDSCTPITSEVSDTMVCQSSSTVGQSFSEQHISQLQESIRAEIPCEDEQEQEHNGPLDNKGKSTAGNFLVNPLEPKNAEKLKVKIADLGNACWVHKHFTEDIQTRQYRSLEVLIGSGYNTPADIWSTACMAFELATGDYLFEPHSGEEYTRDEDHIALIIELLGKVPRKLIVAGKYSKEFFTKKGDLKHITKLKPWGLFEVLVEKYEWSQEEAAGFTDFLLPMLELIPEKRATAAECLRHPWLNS

Structure (SMILES): CC#CC(=O)N1CCC[C@H]1c1nc(-c2ccc(C(=O)Nc3ccccn3)cc2)c2c(N)nccn12 [ACALABRUTINIB]
- Activity [1]: 67%
- Activity [2]: 93%
- Activity [3]: 90%
- Activity [4]: 87%
- Activity [5]: 88%
- Activity [6]: 99%
- Activity [7]: 84%
- Activity [8]: 81%
- Activity [9]: 90%
- Activity [10]: 55%
- Activity (CLL mononuclear cell): Active
- Activity [11]: 93%
- Activity [12]: 53%
- Activity [13]: ~70%
- Activity [14]: 90%
- Activity [15]: 83%
- Activity [16]: 90%
- Activity (Splenocyte): Active
- Activity [17]: 67%
- Activity [18]: 84%
- Activity [19]: 99%
- Activity [20]: 88%
- Activity [21]: 78%
